# Results from different studies.
# Lines come from different studies, so protocols differ.
# MTNR1B: Melatonin receptor type 1B (MTNR1B, Homo sapiens, UniProt P49286)
# CDK7 with cyclin H: Cyclin-dependent kinase 7, with cyclin H (CDK7, Homo sapiens, UniProt P50613)
# BAZ1A: Bromodomain adjacent to zinc finger domain protein 1A (BAZ1A, Homo sapiens, UniProt Q9NRL2)
SMILES,target,assay,test system,conditions,measurement,value
COc1ccc2ncn(CCNC(C)=O)c2c1,MTNR1B,"GTPγS binding, agonist, radiometric",,cell membranes,Emax,89%
CC[C@H](CC[C@@H](C)[C@H]1CC[C@H]2[C@@H]3CC=C4C[C@@H](O)CC[C@]4(C)[C@H]3CC[C@]12C)C(C)C,CDK7 with cyclin H,"enzyme activity, inhibitor, ADP detection",,10 µM,inhibition,-33%
CCC(=O)NC1Cc2ccccc2C(c2ccccc2)C1 (stereo not shown),MTNR1B,"GTPγS binding, agonist, radiometric",,cell membranes,Emax,34%
c1ccc(-c2nc(NCC(c3ccccc3)c3ccccc3)c3ccccc3n2)cc1,"Sodium-dependent dopamine transporter (Slc6a3, Rattus norvegicus, UniProt P23977)","transporter uptake, inhibitor, radiometric",,12.8 µM,remaining activity,30%
C[S+]([O-])c1ccc(-c2nc(-c3ccncc3)c(-c3ccc(F)cc3)[nH]2)cc1 (stereo not shown),BAZ1A,"thermal stability, DSF",,10 µM,ΔTm,1.03 °C
Nc1ncnc2occ(-c3ccc(NC(=O)Nc4cc(C(F)(F)F)ccc4F)cc3)c12,"Serine/threonine-protein kinase RIO3 (RIOK3, Homo sapiens, UniProt O14730)","cell-free assay, inhibitor",,20 µM,remaining signal,89%
COc1cc2c(cc1OC)[C@@H]1Cc3ccc(OC)c(OC)c3CN1CC2,CDK7 with cyclin H,"enzyme activity, inhibitor, ADP detection",,10 µM,inhibition,-19%
CCc1ccc2scc(CCNC(C)=O)c2c1,MTNR1B,"β-arrestin recruitment, agonist",MT2,90 min,Emax,75%
ON=CC1=C(C=Cc2ccccc2)CCC1,"Fibroblast growth factor 23 (Homo sapiens, UniProt Q9GZV9)","thermal stability, DSF",,200 µM,ΔTm,16.5 °C
COc1c(C(=O)/C=C(\O)c2ccc3c(c2)OCO3)ccc2occc12,CDK7 with cyclin H,"enzyme activity, inhibitor, ADP detection",,10 µM,inhibition,40%
Oc1ccc(-c2nc(-c3ccncc3)c(-c3ccc(F)cc3)[nH]2)cc1,BAZ1A,"thermal stability, DSF",,10 µM,ΔTm,0.34 °C
COc1cc2c(CCNC(C)=O)c[nH]c2cc1I,MTNR1B,"β-arrestin recruitment, agonist",MT2,90 min,Emax,101%
O=c1cc(CO)occ1O,CDK7 with cyclin H,"enzyme activity, inhibitor, ADP detection",,10 µM,inhibition,21.3%
